# MEKK3 PB1 HTS: raises or lowers MEK5 binding to the human MEKK3 PB1 domain; Q99759; bead-based flow cytometry, Alexa488-MEK5 binding to MEKK3; actives lie on both sides; 0 = blocked by unlabeled MEK5, 100 = vehicle; binding response (% of control), % at 10 µM; actives 1.4% (n = 290,000); AID 1529;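 active = binding response more than 3 SD above or below the average of its plate-row segment, actives on both sides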;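 also: Alexa488 bead fluorescence after subtracting the streptavidin-only scavenger bead signal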
# Target sequence (Q99759 whole entry, looked up, the tested form may be a part): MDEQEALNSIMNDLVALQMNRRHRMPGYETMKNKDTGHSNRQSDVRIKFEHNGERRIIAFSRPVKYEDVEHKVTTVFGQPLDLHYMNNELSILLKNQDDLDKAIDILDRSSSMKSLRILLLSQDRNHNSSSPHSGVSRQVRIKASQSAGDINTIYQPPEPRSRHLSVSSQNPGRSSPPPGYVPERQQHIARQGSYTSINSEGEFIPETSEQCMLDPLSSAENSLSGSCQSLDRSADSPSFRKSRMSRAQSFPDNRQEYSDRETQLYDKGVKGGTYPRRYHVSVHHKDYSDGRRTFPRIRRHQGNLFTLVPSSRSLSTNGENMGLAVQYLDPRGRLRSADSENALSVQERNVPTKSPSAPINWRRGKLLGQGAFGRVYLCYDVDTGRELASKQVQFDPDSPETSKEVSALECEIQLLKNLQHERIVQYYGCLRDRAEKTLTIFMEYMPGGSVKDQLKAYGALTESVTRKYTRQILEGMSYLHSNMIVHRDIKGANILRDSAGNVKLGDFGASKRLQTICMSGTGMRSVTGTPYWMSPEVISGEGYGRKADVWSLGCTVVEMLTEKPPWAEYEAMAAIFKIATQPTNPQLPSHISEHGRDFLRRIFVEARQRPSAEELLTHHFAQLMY
# MEKK2 mut-MEK5: signal of MEK5 binding to mutant human MEKK2 PB1 domain; bead flow cytometry, Alexa488-MEK5 binding to MEKK2 mutant; percent response, % at 10 µM; actives 0.35% (n = 290,000); AID 1530; in the data active = percent response above about 24%, passing the limit was not always enough
# MEKK2 WT-MEK5: raises or lowers MEK5 binding to wildtype human MEKK2 PB1 domain. Q9Y2U5. bead flow cytometry, Alexa488-MEK5 binding to MEKK2 WT; actives lie on both sides. binding response (% of control), % at 10 µM. actives 1.1% (n = 290,000). AID 1531; in the data active = binding response below about 67% or above about 130%
# ABCG2 inh: inhibitors of human ABCG2 transporter, ABCB1 counter-screen. IgMXP3 cells, JC-1 efflux, flow cytometry. Q9UNQ0. actives 0.1% (n = 190,000). inhibition, % at 6.6 µM. AID 1325;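 active = inhibition above 80%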
#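 Test system: ABCG2 IgMXP3 and barcoded ABCB1 CCRF-Adr cell mix; Schedule: cells with compound and JC-1, 10 min at 25 °C, rotating, no wash; Technique: flow cytometry of retained JC-1 fluorescence; Measure: % inhibition of efflux relative to nicardipine and DMSO; Controls: nicardipine high and DMSO low controls.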
# WT yeast gro inh: growth inhibition of WT yeast, mitochondrial fusion screen; AID 1362; inhibition, % at 10 µM; mitochondrial fusion phenotypic screen, WT strain; actives 2.1% (n = 190,000); in the data active = inhibition above about 58%; tested in S. cerevisiae
# ABCB1 inh: inhibitors of human ABCB1 transporter, ABCG2 counter-screen. P08183. CCRF-Adr cells, JC-1 efflux, flow cytometry. inhibition, % at 6.6 µM. actives 0.067% (n = 190,000). AID 1326; in the data active = inhibition above about 40%;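 also: higher value means more JC-1 retained so stronger ABCB1 efflux block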
# ABCB1 single pt: inhibits human ABCB1 efflux, confirmed at single point; shares compounds with ABCG2 inh; CCRF-Adr cells, JC-1 efflux, flow cytometry; inhibition, % at 6.6 µM; actives 7% (n = 270); AID 1451;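 active = inhibition of pump activity above 50%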
# ABCG2 single pt: inhibits human ABCG2 efflux, confirmed at single point | shares compounds with ABCG2 inh | inhibition, % at 6.6 µM | IgMXP3 cells, JC-1 efflux, flow cytometry | actives 6% (n = 270);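 active = inhibition above 50%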
# IgMXP3 autofluor: IgMXP3 autofluorescence flag for ABCG2 confirmation | shares compounds with ABCG2 inh | IgMXP3 cells, compound autofluorescence 488/530 nm, flow; hits give high values | fluorescence at 6.6 µM | actives 30% (n = 270);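 active = fluorescence in ABCG2-expressing cells above the plate's control-well mean plus 3 SD, cut at about 15 in these data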
# CCRF-Adr fluor: counter-screen for ABCB1 inhibitors: compound fluorescence in CCRF-Adr cells; shares compounds with ABCG2 inh; compound autofluorescence 488/530 nm, flow cytometry; hits give high values; fluorescence at 6.6 µM; actives 30% (n = 270);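 active = fluorescence beyond the plate control mean plus 3 SD, with a fluorescence-to-maximum score over 2, cut at about 25 in these data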
# Numbers stand for hits; . = inactive; / = no result given. The list is not random: actives were taken first. Their share in the collection is about 3.5%.
SMILES,MEKK3 PB1 HTS,MEKK2 mut-MEK5,MEKK2 WT-MEK5,ABCG2 inh,WT yeast gro inh,ABCB1 inh,ABCB1 single pt,ABCG2 single pt,IgMXP3 autofluor,CCRF-Adr fluor
Cc1cc(C)c(C(=O)COC(=O)CCNS(=O)(=O)c2c(Cl)cccc2Cl)cc1C,.,.,.,96.9,.,.,.,.,.,.
CCOc1ccc(OCC)c(NC(=O)CN2CCN(c3cccc(C)c3)CC2)c1,/,/,/,.,.,.,.,.,.,.
CC(C)CCn1c(O)c(N=Nc2ccccn2)c2ccccc21,.,.,.,87,68,.,.,.,.,.
CCc1nnc(NC(=O)c2cc(S(=O)(=O)N3CCOCC3)ccc2N2CCCCC2)s1,/,/,/,.,.,68.5,.,.,.,.
COc1ccc(CCN(C)C2CCCN(S(=O)(=O)c3ccccc3F)C2)cc1OC (configuration not stated),.,.,.,/,/,/,/,/,/,/
CCC(NC(=O)CCl)c1ccc(C)cc1 (configuration not stated),.,.,.,.,.,.,.,.,.,.
O=S(=O)(c1ccc(F)cc1)N1CCCN(c2nccc(C(F)(F)F)n2)CC1,.,.,.,/,/,/,/,/,/,/
N#Cc1ccc(-c2ccc(OCC(=O)NCCc3ccccc3)cc2)cc1,.,.,.,82.1,.,.,.,.,.,31.4
Cc1cc2ncn(/N=C/c3ccc(-c4ccccc4)o3)c2cc1C,.,.,.,.,.,.,/,/,/,/
O=C(NCC1OCCc2ccccc21)c1ccc(NC(=O)c2ccc(Cl)cc2Cl)cc1 (configuration not stated),.,.,.,111,.,95,.,.,.,.
COc1ccc2cc(C(=O)NCC(=O)O)sc(=O)c2c1OC,/,/,/,.,.,.,/,/,/,/
Cc1csc(N(C(=O)c2cccc(S(=O)(=O)N3CCCC3)c2)c2ccccc2)n1,.,.,.,.,.,.,/,/,/,/
C=CC[N+]1(CC(=O)NCc2ccc(NC(C)=O)cc2)CCOCC1,.,.,.,/,/,/,/,/,/,/
CCCSC(=O)N(CC)CC(=O)Nc1c(CC)cccc1CC,.,.,.,.,.,.,/,/,/,/
COc1ccc(S(=O)(=O)c2cnc3ccc(OC)cc3c2N2CCC3(CC2)OCCO3)cc1,.,.,.,92,.,.,.,.,.,.
O=C(c1ccc(Cl)cc1Cl)N1CCC(C(=O)N2CCOCC2)CC1,.,.,.,/,/,/,/,/,/,/
COc1ccccc1N1CC(C(=O)OCC(=O)Nc2c(C)cccc2C)CC1=O (configuration not stated),.,.,.,/,/,/,/,/,/,/
CC(O)c1nc2ccccc2n1CCCCOc1ccccc1 (configuration not stated),.,.,.,.,.,.,/,/,/,/
CCCN1C(=O)/C(=C/c2ccc(N3CCCC3)c(C)c2)NC1=S,.,.,.,86,69,52,.,.,107,137
CCOC(=O)CC1C(=O)NCCN1C(=O)c1ccc(C)cc1 (configuration not stated),.,.,.,/,/,/,/,/,/,/
CCCCN1/C(=C/c2ccc3ccccc3[n+]2CC)Sc2ccccc21,.,.,.,121.3,.,.,72.7,.,256,337
CC(C)C(c1nnnn1Cc1cccs1)N1CCN(C(=O)c2ccco2)CC1 (configuration not stated),.,.,.,.,.,.,/,/,/,/
CCOc1ccc2noc3c2c1C(=O)c1ccccc1-3,/,/,/,.,.,.,/,/,/,/
CCc1ccc(OCC(=O)N/N=C(\C)c2ccc(OC(F)F)cc2)cc1,.,.,.,103.9,.,.,.,.,14.8,.
CCOc1ccc(N2C(=O)C3ON(c4ccccc4)C(c4cccs4)C3C2=O)cc1 (configuration not stated),.,.,.,.,.,95.2,.,.,.,.
SMILES,MEKK3 PB1 HTS,MEKK2 mut-MEK5,MEKK2 WT-MEK5,ABCG2 inh,WT yeast gro inh,ABCB1 inh,ABCB1 single pt,ABCG2 single pt,IgMXP3 autofluor,CCRF-Adr fluor
Cc1[nH]c2ccccc2c1/C=N/NC(=O)c1cc(C(C)C)[nH]n1,.,.,.,/,/,/,/,/,/,/
COc1cccc(NC(=O)Nc2ccncc2)c1,.,.,.,.,.,44.5,.,.,.,.
COCCn1c(C)cc(C(=O)CSc2cc(C)c3ccccc3n2)c1C,.,.,.,92.5,.,.,.,.,.,.
CCCn1cnc2c(=S)nc(N)[nH]c21,.,.,.,/,/,/,/,/,/,/
CN(C)c1ccc(C2CNC(c3ccc(Cl)c([N+](=O)[O-])c3)c3[nH]c4ccccc4c32)cc1 (configuration not stated),.,.,.,/,/,/,/,/,/,/
CCN1C(=O)/C(=C/c2ccc(N3CCCC3)cc2)NC1=S,.,.,.,.,.,.,.,.,20,44
CC(=O)CCc1c(C)[nH]c2ccc(NC(C)=O)cc2c1=O,.,.,.,/,.,/,/,/,/,/
CCOc1ccc(S(=O)(=O)N2CCN(C(=O)c3ccco3)CC2)cc1,.,.,.,/,/,/,/,/,/,/
CC(=O)c1cccc(NC(=O)CCn2c(=O)oc3ccccc32)c1,.,.,.,/,/,/,/,/,/,/
CCc1nnc(NC(=O)COc2ccccc2[N+](=O)[O-])s1,.,.,.,/,/,/,/,/,/,/
N#C/C(=C/c1ccc(N2CCCCC2)o1)C(=O)Nc1ccc(Cl)cc1,.,.,.,82,.,45,.,.,171,118
CCc1ccc2nc3sc(C(=O)O)cc3cc2c1,.,.,.,.,.,.,/,/,/,/
COc1ccccc1OCCOc1ccc(C(=O)c2ccccc2)cc1,.,.,.,87,.,.,.,.,52,82
CCN(CC(=O)Nc1ccccc1OC)CC(=O)Nc1sccc1C#N,.,.,.,.,.,.,/,/,/,/
OCC1CCN(Cc2cn(Cc3ccccc3)nc2-c2cc3ccccc3o2)CC1,.,.,.,.,.,.,/,/,/,/
COCCn1c(SCc2csc(-c3ccccc3)n2)nc2ccccc21,.,.,.,.,.,.,.,.,14.7,72.3
CCOc1ccccc1NC(=O)C(OC(=O)c1ccc(N(C)C)cc1)c1ccccc1 (configuration not stated),.,.,.,117.4,.,.,.,63.1,.,.
COc1ccc(NC(=S)NCc2cccn2C)cc1,.,.,.,.,.,.,.,.,.,.
COc1ccc(/C=C(/NC(=O)c2ccc(OC)cc2)C(=O)NCCc2c[nH]c3ccccc23)cc1,.,.,.,.,.,.,/,/,/,/
